The text below walks through data of ChEMBL document CHEMBL1130214, “6-(alkylamino)-9-alkylpurines. A new class of potential antipsychotic agents” (1997).

The subject of experiment [1] is Rattus norvegicus. The experiment can be described thus: Inhibition of apomorphine-induced aggression in male rats after intraperitoneal administration of 25 mg/kg of compound. The format is functional. The settings on record: ip. In a few lines: (§1)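 Male rats received a single screening dose, given in water or 0.5% methylcellulose as a solution or fine dispersion. Apomorphine-induced fighting in paired animals was observed starting 1 h after dosing, with five pairs per dose. The value is percent inhibition of fighting time at that dose. Stereotyped behavior was recorded during the fighting observation.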

In experiment [2] the test system is Rattus norvegicus. Nature of the experiment: Antagonists of apomorphine-induced aggression in male rats, administered perorally. The format is functional. In a few lines:
(§2)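 Male rats were dosed ip or orally as solutions or fine dispersions in water or 0.5% methylcellulose. Apomorphine-induced fighting between paired animals was scored 1 h after dosing, and stereotyped behavior was noted. Five pairs were used per dose. ED50 is the dose that cut fighting time by 50%, estimated approximately from two or three bracketing doses, and has no standard error.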

The test system of experiment [3] is Rattus norvegicus. Nature of the experiment: Ability of intraperitoneally administered compound to antagonise apomorphine-induced aggression in male rats. The format is functional. In a few lines: as §2
Experiment [4] relates to Rattus norvegicus. The experiment can be described thus: Compounds were tested for their ability to antagonise apomorphine-induced aggression in male rats. compound was administered perorally. The settings on record: po. It counts as functional. The method in brief: as §2
Experiment [5] concerns Rattus norvegicus. The experiment can be described thus: Inhibition of apomorphine-induced aggression in male rats after peroral administration of 25 mg/kg of compound. The format is functional. The settings on record: route oral. The method in brief:
as §1

The test system of experiment [6] is Rattus norvegicus. Nature of the experiment: Ability of intraperitoneally administered compound (25 mg/kg) to antagonise apomorphine-induced aggression in male rats; d indicates toxic at 25 mg/Kg. It counts as functional, organism-based.
[7] abbreviates: Rattus norvegicus, po, read-out: ED50.
[8] abbreviates: Rattus norvegicus, ip, read-out: ED50.

The term inhibition in vivo denotes the percentage by which the read-out fell short of the control. Lower therefore signals a response near the control. `CC(C)N(C)c1ncnc2c1ncn2CC1CC1` registered an inhibition in vivo at 25 mg/kg in experiment [1] of 32%. As a reminder, the ED50 is the midpoint of the dose-response relation. For `CC(C)n1cnc2c(NC3CC3)ncnc21`, the ED50 is 30 mg/kg in experiment [2] (setting [7]) and 4 mg/kg in experiment [3] (setting [8]).

On to `CC(C1CC1)n1cnc2c(NC3CC3)ncnc21` (stereo in doubt; 59), for which the ED50 was 25 mg/kg in experiment [2] and 4.5 mg/kg in experiment [3].

With `CCNc1ncnc2c1ncn2CC1CC1`, in experiment [3] (setting [8]), the ED50 was 22 mg/kg.

As to `Clc1nc(NC2CC2)c2ncn(CC3CC3)c2n1`, the ED50 in experiment [2] (setting [7]) came to 4 mg/kg; in experiment [3] (setting [8]) it was 2.5 mg/kg. In experiment [1], `c1nc(N2CCCCC2)c2ncn(CC3CC3)c2n1` showed an inhibition in vivo at 25 mg/kg of 28%. Same read-out and setting: in the case of `CN(C)c1ncnc2c1ncn2Cc1ccc(O)cc1` it was 0%.

For the molecule `CC(C1CC1)n1cnc2c(NC3CC3)ncnc21` (stereo in doubt; 61), the ED50 in experiment [2] is above 25 mg/kg; in experiment [3] it was 12.5 mg/kg. In turn, `c1nc(NCC2CC2)c2ncn(CC3CC3)c2n1` came in with an inhibition in vivo at 25 mg/kg in experiment [1] of 28%. With `CN(C)c1ncnc2c1ncn2Cc1cccc(Cl)c1`, the ED50 in experiment [3] (setting [8]) is 50 mg/kg. Same read-out and setting: the same measure for `CSCn1cnc2c(NC3CC3)ncnc21`: 23 mg/kg.

Consider `CC(C1CC1)n1cnc2c(NC3CC3)ncnc21` (stereo in doubt; 60), for which the ED50 came to 9 mg/kg in experiment [2] and 2 mg/kg in experiment [3]. In experiment [1], `CN(C)c1ncnc2c1ncn2Cc1ccccc1[N+](=O)[O-]` returned an inhibition in vivo at 25 mg/kg of 0%.

Regarding `CCCCCn1cnc2c(N(C)C)ncnc21`, the inhibition in vivo at 25 mg/kg in experiment [1] was 0%.

For `CCCn1cnc2c(N(C)C)ncnc21`, the 50% effective dose (ED50) stood at 15 mg/kg in experiment [2] (setting [7]) and 14 mg/kg in experiment [3] (setting [8]).

Molecule `CN(C)c1ncnc2c1ncn2C1CCCCCC1` showed an inhibition in vivo at 25 mg/kg in experiment [1] of 0%.

Regarding `CC(C1CC1)n1cnc2c(N(C=O)C3CC3)ncnc21` (stereo not drawn), the ED50 in experiment [2] (setting [7]) is 7.5 mg/kg; in experiment [3] (setting [8]) it was 2.5 mg/kg. `COc1nc(NC2CC2)c2ncn(CC3CC3)c2n1`: the ED50 in experiment [4] was 3.7 mg/kg. For `c1nc(NC2CC2)c2ncn(CC3CC3)c2n1`, the ED50 was found to be 12 mg/kg in experiment [2] (setting [7]) and 4 mg/kg in experiment [3] (setting [8]). The like results for `CCOc1nc(NC2CC2)c2ncn(CC3CC3)c2n1` were, in that order, 4 mg/kg and 0.8 mg/kg. Take `CCC(C)n1cnc2c(NC3CC3)ncnc21` (stereo not drawn): the ED50 in experiment [3] (setting [8]) is 13.5 mg/kg. `CCN(CC)c1ncnc2c1ncn2CC1CC1` yielded an inhibition in vivo at 25 mg/kg in experiment [1] of 0%.

Regarding `CN(C)c1ncnc2c1ncn2Cc1cccc(N)c1`, the median effective dose (ED50) in experiment [2] (setting [7]) was found to be 58 mg/kg; in experiment [3] (setting [8]), 23 mg/kg. In the case of `CCCCn1cnc2c(N(C)C)ncnc21`, the ED50 in experiment [3] (setting [8]) was 10 mg/kg. Same read-out and setting: in the case of `O=CN(c1ncnc2c1ncn2CC1CCC1)C1CC1` it was 7 mg/kg; in that of `c1nc(NC2CC2)c2ncn(C3CCC3)c2n1`, 19 mg/kg; in that of `CCC(C)n1cnc2c(N(C)C)ncnc21` (stereo not drawn), 14 mg/kg.

Molecule `CN(C)c1ncnc2c1ncn2C1CCCC1` gave an inhibition in vivo at 25 mg/kg in experiment [1] of 27%.

In experiment [1], `CN(C)c1ncnc2c1ncn2C1CCCCC1` returned an inhibition in vivo at 25 mg/kg of 70%. For `CSc1nc(NC2CC2)c2ncn(CC3CC3)c2n1`, the ED50 in experiment [3] (setting [8]) is 5 mg/kg.

As to `CN(C)c1ncnc2c1ncn2Cc1ccccc1`, the ED50 in experiment [2] (setting [7]) turned out to be 52 mg/kg; in experiment [3] (setting [8]), 15 mg/kg.

Regarding `CCn1cnc2c(N(C)C)ncnc21`, the ED50 in experiment [3] (setting [8]) worked out at 15 mg/kg. Still for that read-out and setting: in the case of `CN(C)c1ncnc2c1ncn2Cc1ccc(N)cc1` it was 17 mg/kg. Take `CN(C)c1ncnc2c1ncn2C1CCC1`: the ED50 in experiment [2] (setting [7]) was found to be 26 mg/kg; in experiment [3] (setting [8]), 11 mg/kg.

`CN(C)c1ncnc2c1ncn2C1CC1`: the ED50 in experiment [2] (setting [7]) was determined as 25 mg/kg; in experiment [3] (setting [8]), 9 mg/kg.

In experiment [1], `CCCNc1ncnc2c1ncn2CC1CC1` gave an inhibition in vivo at 25 mg/kg of 0%.

In turn, `Nc1nc(NC2CC2)c2ncn(CC3CC3)c2n1` displayed an inhibition in vivo at 25 mg/kg in experiment [5] of 26%. Moreover, in experiment [3] (setting [8]), the ED50 was 9 mg/kg.

As to `CCCOc1nc(NC2CC2)c2ncn(CC3CC3)c2n1`, the 50% effective dose (ED50) in experiment [2] (setting [7]) and in experiment [3] (setting [8]) was 2.5 mg/kg in each case. For the molecule `Nc1ncnc2c1ncn2CC1CC1`, in experiment [3] (setting [8]), the ED50 is 20 mg/kg.

For the molecule `CN(c1ncnc2c1ncn2CC1CC1)C1CC1`, the results for the ED50 in experiment [2] (setting [7]) and in experiment [3] (setting [8]) were 35 mg/kg and 7.5 mg/kg, respectively. Take `FC(F)(F)c1nc(NC2CC2)c2ncn(CC3CC3)c2n1`: the ED50 is 2 mg/kg in experiment [2] (setting [7]) and 0.9 mg/kg in experiment [3] (setting [8]). On to `CCN(C)c1ncnc2c1ncn2CC1CC1`, for which the ED50 in experiment [3] (setting [8]) came to 12.5 mg/kg. `CC(C)n1cnc2c(N(C)C)ncnc21`: the ED50 in experiment [2] (setting [7]) amounted to 15 mg/kg; in experiment [3] (setting [8]) it was 11 mg/kg. Turning to `CN(C)c1ncnc2c1ncn2Cc1ccccc1F`, the ED50 in experiment [3] (setting [8]) amounted to 37 mg/kg. With `O=CN(c1ncnc2c1ncn2C1CCC1)C1CC1`, 25 mg/kg produced 0% inhibition in vivo in experiment [5]. In addition, in experiment [3] (setting [8]), the ED50 is 20 mg/kg.

As to `CCCCn1cnc2c(NC3CC3)ncnc21`, the ED50 in experiment [3] (setting [8]) turned out to be 18 mg/kg. Molecule `c1nc(N2CCC2)c2ncn(CC3CC3)c2n1` came in with an inhibition in vivo at 25 mg/kg in experiment [1] of 30%. The same measure, in the same setting: in the case of `CC(=O)N(c1ncnc2c1ncn2C1CC1)C1CC1` it was 22%; in that of `CN(C)c1ncnc2c1ncn2C`, 30%.

Consider `CCNc1nc(NC2CC2)c2ncn(CC3CC3)c2n1`, for which the ED50 in experiment [4] stood at 11 mg/kg; in experiment [3] (setting [8]), 9 mg/kg. Consider `c1nc(NC2CC2)c2ncn(CC3CCCC3)c2n1`, for which, in experiment [3] (setting [8]), the 50% effective dose (ED50) was determined as 15 mg/kg. In experiment [1], `c1nc(NC2CCC2)c2ncn(CC3CC3)c2n1` displayed an inhibition in vivo at 25 mg/kg of 0%.

Take `COc1ccc(Cn2cnc3c(N(C)C)ncnc32)cc1`: the ED50 in experiment [3] (setting [8]) was 58 mg/kg. Molecule `CC(C)Cn1cnc2c(NC3CC3)ncnc21` yielded an inhibition in vivo at 25 mg/kg in experiment [5] of 0%. For the same molecule, the ED50 in experiment [3] (setting [8]) turned out to be 10 mg/kg. On to `c1nc(NC2CC2)c2ncn(C3CCCC3)c2n1`, for which the ED50 entry in experiment [6] was “Toxic”. Consider `CNc1nc(NC2CC2)c2ncn(CC3CC3)c2n1`, for which the figures for the ED50 in experiment [2] (setting [7]) and in experiment [3] (setting [8]) were 12.5 mg/kg and 3 mg/kg, respectively. The corresponding values for `CN(C)c1ncnc2c1ncn2Cc1cccc(NC(=O)C(N)Cc2ccccc2)c1` (stereo not drawn) are 96 mg/kg and 27 mg/kg.

For `O=CN(c1ncnc2c1ncn2CC1CC1)C1CC1`, the ED50 in experiment [2] (setting [7]) was 30 mg/kg; in experiment [3] (setting [8]), 8 mg/kg. For `CCCn1cnc2c(NC3CC3)ncnc21`, the ED50 in experiment [3] (setting [8]) is 6 mg/kg. As to `O=CN(c1ncnc2c1ncn2C1CC1)C1CC1`, the figures for the ED50 in experiment [2] (setting [7]) and in experiment [3] (setting [8]) were 7.4 mg/kg and 2.4 mg/kg, respectively. The corresponding values for `c1nc(NC2CC2)c2ncn(C3CC3)c2n1` are 20 mg/kg and 4.5 mg/kg. With `CN(C)c1ncnc2c1ncn2CC1CCCCC1`, testing at 25 mg/kg in experiment [1] gave an inhibition in vivo of 0%. As for `c1nc(NC2CC2)c2ncn(CC3CCC3)c2n1`, the ED50 in experiment [2] (setting [7]) was found to be 44 mg/kg; in experiment [3] (setting [8]) it was 10 mg/kg. For the molecule `CN(C)c1ncnc2c1ncn2Cc1cccc(C#N)c1`, the ED50 in experiment [3] (setting [8]) was 13 mg/kg. `c1ccc(Nc2ncnc3c2ncn3CC2CC2)cc1` displayed an inhibition in vivo at 25 mg/kg in experiment [1] of 0%.

Regarding `CNc1ncnc2c1ncn2CC1CC1`, the inhibition in vivo at 25 mg/kg in experiment [5] stood at 38%. In addition, in experiment [3] (setting [8]), the ED50 was found to be 12 mg/kg. `CC(C)(C)Nc1ncnc2c1ncn2CC1CC1`: the inhibition in vivo at 25 mg/kg in experiment [1] amounted to 0%. With `CN(c1ncnc2c1ncn2C1CC1)C1CC1`, the ED50 in experiment [2] (setting [7]) was 12.5 mg/kg; in experiment [3] (setting [8]), 4.5 mg/kg. In the case of `CN(C)c1ncnc2c1ncn2CC1CC1`, the figures for the ED50 in experiment [2] (setting [7]) and in experiment [3] (setting [8]) were 17 mg/kg and 4.5 mg/kg, respectively. On to `CCN(c1ncnc2c1ncn2CC1CC1)C1CC1`, for which, in experiment [3] (setting [8]), the ED50 turned out to be 20 mg/kg. For `CN(C)c1ncnc2c1ncn2CC1CCC1`, in experiment [3] (setting [8]), the ED50 worked out at 8 mg/kg.

Consider `CC(C)Cn1cnc2c(N(C)C)ncnc21`, for which the ED50 in experiment [2] (setting [7]) is 22 mg/kg; in experiment [3] (setting [8]), 5 mg/kg.
